Laboratory results as given in ChEMBL document CHEMBL4145448, “Broad activity of diphenyleneiodonium analogues against Mycobacterium tuberculosis, malaria parasites and bacterial pathogens” (Eur J Med Chem, 2018).

Legend:
Pseudomonas aeruginosa [1] = assay: Antibacterial activity against Pseudomonas aeruginosa ATCC 27853 after 18 hrs by broth microdilution method; format: functional; settings: ATCC 27853, 18 h
In short: (§1)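 Broth microdilution per CLSI in cation-adjusted Mueller-Hinton broth. 100 µL inoculum (~10^6 cfu/mL in CaMHB) mixed with 100 µL CaMHB containing compound, 0 to 128 µM. Incubated 18 h at 37 °C. MIC taken as the lowest concentration with no visible growth. Polymyxin B served as positive control. Isolates were stored at -80 °C in tryptone soy broth with 20% glycerol.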

Pseudomonas aeruginosa [2] = assay: Antibacterial activity against Pseudomonas aeruginosa QLD PSA 1 after 18 hrs by broth microdilution method; format: functional; settings: QLD PSA 1, 18 h; in short: as §1
Pseudomonas aeruginosa [3] = assay: Antibacterial activity against Pseudomonas aeruginosa isolate 912 after 18 hrs by broth microdilution method; format: functional; settings: isolate 912, 18 h; in short: as §1
Pseudomonas aeruginosa [4] = assay: Antibacterial activity against Pseudomonas aeruginosa isolate 18878B klon 1 after 18 hrs by broth microdilution method; format: functional; settings: isolate 18878B klon 1, 18 h; in short: as §1
Acinetobacter baumannii [5] = assay: Antibacterial activity against Acinetobacter baumannii isolate 246-01-C after 18 hrs by broth microdilution method; format: functional; in short: as §1
Acinetobacter baumannii [6] = assay: Antibacterial activity against Acinetobacter baumannii ATCC 19606 col10 after 18 hrs by broth microdilution method; format: functional; settings: ATCC 19606 = CIP 70.34 = JCM 6841 col10, 18 h; in short: as §1
Acinetobacter baumannii [7] = assay: Antibacterial activity against Acinetobacter baumannii isolate 07AC-336 after 18 hrs by broth microdilution method; format: functional; settings: isolate 07AC-336, 18 h; in short: as §1
Klebsiella pneumoniae [8] = assay: Antibacterial activity against Klebsiella pneumoniae isolate M320445 after 18 hrs by broth microdilution method; format: functional; settings: isolate M320445, 18 h; in short: as §1
Klebsiella pneumoniae [9] = assay: Antibacterial activity against Klebsiella pneumoniae isolate 1 after 18 hrs by broth microdilution method; format: functional; settings: isolate 1, 18 h; in short: as §1
Klebsiella pneumoniae [10] = assay: Antibacterial activity against Klebsiella pneumoniae isolate 224-11-C after 18 hrs by broth microdilution method; format: functional; in short: as §1
Klebsiella pneumoniae [11] = assay: Antibacterial activity against Klebsiella pneumoniae isolate 248-33-D after 18 hrs by broth microdilution method; format: functional; in short: as §1
Escherichia coli [12] = assay: Antibacterial activity against Escherichia coli N4149 after 18 hrs by broth microdilution method; format: functional; settings: N4149, 18 h; in short: as §1
Escherichia coli [13] = assay: Antibacterial activity against Escherichia coli N11281 after 18 hrs by broth microdilution method; format: functional; settings: N11281, 18 h; in short: as §1
Staphylococcus aureus = assay: Antibacterial activity against vancomycin-resistant Staphylococcus aureus ATCC 700699 after 18 hrs by broth microdilution method; format: functional; settings: ATCC 700699, 18 h; in short: as §1
[14] = Selectivity index, ratio of CC50 for human HepG2 cells in presence of 1% FBS to MIC for Pseudomonas aeruginosa QLD PSA 1; format: toxicity; settings: read-out: Selectivity Index
In short: (§2)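 Selectivity index is CC50 (1% FBS) divided by MIC. […] They then got compound at 300 to 0.14 µM (3-fold steps) for 24 h at 37 °C, 5% CO2. Resazurin (10 µM, 2 h) was read at ex/em 560/590 in duplicate wells. For MIC, CLSI broth microdilution was run in CaMHB with ~10^6 cfu/mL inoculum and 0–128 µM compound.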

[15] = Selectivity index, ratio of CC50 for human HepG2 cells in presence of 1% FBS to MIC for Pseudomonas aeruginosa isolate 18878B klon 1; format: toxicity; settings: read-out: Selectivity Index; in short: as §2
[16] = Selectivity index, ratio of CC50 for human HepG2 cells in presence of 1% FBS to MIC for Pseudomonas aeruginosa isolate M146201; format: toxicity; settings: read-out: Selectivity Index; in short: as §2
[17] = Selectivity index, ratio of CC50 for human HepG2 cells in presence of 1% FBS to MIC for Acinetobacter baumannii ATCC 19606; format: toxicity; settings: read-out: Selectivity Index
[18] = Selectivity index, ratio of CC50 for human HepG2 cells in presence of 1% FBS to MIC for Acinetobacter baumannii isolate 246-01-C; format: toxicity; settings: read-out: Selectivity Index
[19] = Selectivity index, ratio of CC50 for human HepG2 cells in presence of 1% FBS to MIC for Acinetobacter baumannii ATCC 17978 col10; format: toxicity; settings: read-out: Selectivity Index
[20] = Selectivity index, ratio of CC50 for human HepG2 cells in presence of 1% FBS to MIC for Klebsiella pneumoniae ATCC 13883; format: toxicity; settings: read-out: Selectivity Index
[21] = Selectivity index, ratio of CC50 for human HepG2 cells in presence of 1% FBS to MIC for Klebsiella pneumoniae isolate 1; format: toxicity; settings: read-out: Selectivity Index
[22] = Selectivity index, ratio of CC50 for human HepG2 cells in presence of 1% FBS to MIC for Klebsiella pneumoniae isolate 224-11-C; format: toxicity; settings: read-out: Selectivity Index
[23] = Selectivity index, ratio of CC50 for human HepG2 cells in presence of 1% FBS to MIC for Klebsiella pneumoniae isolate 248-33-D; format: toxicity; settings: read-out: Selectivity Index
[24] = Selectivity index, ratio of CC50 for human HepG2 cells in presence of 1% FBS to MIC for Escherichia coli N4149; format: toxicity; settings: read-out: Selectivity Index
[25] = Selectivity index, ratio of CC50 for human HepG2 cells in presence of 1% FBS to MIC for Escherichia coli N11281; format: toxicity; settings: read-out: Selectivity Index
[26] = Selectivity index, ratio of CC50 for human HepG2 cells in presence of 1% FBS to MIC for vancomycin-resistant Enterococcus faecium ATCC 700221; format: toxicity; settings: read-out: Selectivity Index; in short: as §2
[27] = Selectivity index, ratio of CC50 for human HepG2 cells in presence of 1% FBS to MIC for vancomycin-intermediate Staphylococcus aureus ATCC 700698; format: toxicity; settings: read-out: Selectivity Index; in short: as §2
[28] = Selectivity index, ratio of CC50 for human HepG2 cells in presence of 1% FBS to MIC for vancomycin-resistant Staphylococcus aureus ATCC 700699; format: toxicity; settings: read-out: Selectivity Index; in short: as §2
[29] = system: Mycobacterium tuberculosis; assay: Antimycobacterial activity against Mycobacterium tuberculosis H37Rv ATCC 25618 after 7 days by resazurin dye based assay; format: functional; settings: H37Rv ATCC 25618, 168 h
In short: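 H37Rv grown at 37 °C in 7H9 with 10% ADC, 0.5% glycerol and 0.02% tyloxapol. Compounds serially diluted in water, 0 to 10 µM, in triplicate. Culture adjusted to OD600 0.001 and incubated 7 days at 37 °C. Resazurin (0.05% w/v) added for 4-24 h and fluorescence read at 590 nm. MIC is the lowest concentration giving complete growth inhibition versus untreated. Rifampicin served as control.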

[30] = Selectivity index, ratio of CC50 for human HepG2 cells in presence of 1% FBS to MIC for Mycobacterium tuberculosis H37Rv ATCC 25618; format: toxicity; settings: read-out: Selectivity Index
[31] = Selectivity index, ratio of CC50 for human HepG2 cells in presence of 1% FBS to IC50 for CQ-sensitive GFP-fused Plasmodium falciparum D10; format: toxicity; settings: read-out: Ratio IC50
[32] = Cytotoxicity against human HepG2 cells after 24 hrs in presence of 1% FBS by resazurin dye based assay; format: cell-based
In short: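 HepG2 cells seeded at 4000/well in DMEM with 1% FBS and allowed to attach for 24 h at 37 °C, 5% CO2. Compounds added from 300 to 0.14 µM in 3-fold steps and incubated 24 h. 10 µM resazurin added for 2 h, fluorescence read at ex/em 560/590. Percent viability computed relative to untreated and negative controls, duplicate wells.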

Compound	MIC (Pseudomonas aeruginosa [1]) [µM]	MIC (Pseudomonas aeruginosa [2]) [µM]	MIC (Pseudomonas aeruginosa [3]) [µM]	MIC (Pseudomonas aeruginosa [4]) [µM]	MIC (Acinetobacter baumannii [5]) [µM]	MIC (Acinetobacter baumannii [6]) [µM]	MIC (Acinetobacter baumannii [7]) [µM]	MIC (Klebsiella pneumoniae [8]) [µM]	MIC (Klebsiella pneumoniae [9]) [µM]	MIC (Klebsiella pneumoniae [10]) [µM]	MIC (Klebsiella pneumoniae [11]) [µM]	MIC (Escherichia coli [12]) [µM]	MIC (Escherichia coli [13]) [µM]	MIC (Staphylococcus aureus) [µM]	selectivity ratio [14]	selectivity ratio [15]	selectivity ratio [16]	selectivity ratio [17]	selectivity ratio [18]	selectivity ratio [19]	also measured
c1ccc2c(c1)[I+]c1c-2ccc2ccccc12	8.4	4.2	2.1	2.1	4.2	1.1	8.4	17	34	34	34	34	17	4.2	0.17	0.34	0.09	0.17	0.17	1.4	selectivity ratio [20]: 0.09; selectivity ratio [21]: 0.02; selectivity ratio [22]: 0.02; selectivity ratio [23]: 0.02; selectivity ratio [24]: 0.02; selectivity ratio [25]: 0.04; selectivity ratio [26]: 0.69; selectivity ratio [27]: 0.17; selectivity ratio [28]: 0.17; MIC [29]: 0.52 µM; selectivity ratio [30]: 2.4; selectivity ratio [31]: 5.8; CC50 at 24 h [32]: 720 nM
Fc1ccc2c(c1)[I+]c1ccccc1-2	8.9	8.9	1.1	1.1	4.5	2.2	8.9	36	72	72	36	18	18	8.9	0.66	5.3	2.6	2.6	2.6	11	selectivity ratio [20]: 0.16; selectivity ratio [21]: 0.08; selectivity ratio [22]: 0.08; selectivity ratio [23]: 0.16; selectivity ratio [24]: 0.08; selectivity ratio [25]: 0.08; selectivity ratio [26]: 2.6; selectivity ratio [27]: 0.66; selectivity ratio [28]: 0.66; MIC [29]: 0.29 µM; selectivity ratio [30]: 20; selectivity ratio [31]: 105; CC50 at 24 h [32]: 5900 nM
N#Cc1ccc2c(c1)[I+]c1ccccc1-2	35	8.8	4.4	4.4	18	2.2	> 71	35	> 71	> 71	> 71	71	71	8.8	0.37	0.75	0.19	0.19	0.19	1.5	selectivity ratio [20]: 0.19; selectivity ratio [21]: > 0.05; selectivity ratio [22]: > 0.05; selectivity ratio [23]: > 0.05; selectivity ratio [24]: 0.05; selectivity ratio [25]: 0.05; selectivity ratio [26]: 1.5; selectivity ratio [27]: 0.37; selectivity ratio [28]: 0.37; MIC [29]: 0.29 µM; selectivity ratio [30]: 12; selectivity ratio [31]: 62; CC50 at 24 h [32]: 3300 nM
Clc1ccc2c(c1)[I+]c1ccccc1-2	8.7	2.2	1.1	0.54	2.2	1.1	2.2	8.7	17	17	17	8.7	4.3	2.2	0.51	2	0.51	0.51	0.51	< 4.1	selectivity ratio [20]: 0.13; selectivity ratio [21]: 0.06; selectivity ratio [22]: 0.06; selectivity ratio [23]: 0.06; selectivity ratio [24]: 0.13; selectivity ratio [25]: 0.26; selectivity ratio [26]: 1; selectivity ratio [27]: 0.51; selectivity ratio [28]: 0.51; MIC [29]: 0.28 µM; selectivity ratio [30]: 3.9; selectivity ratio [31]: 15; CC50 at 24 h [32]: 1100 nM
